The source made the active and inactive calls. The rule behind the calls is not given here.

Three molecules from ChEMBL document CHEMBL1240484, “New 4H-chromen-4-one and 2H-chromene derivatives as anti-picornavirus capsid-binders” (Bioorg Med Chem, 2010) can be followed below.

Data set [1] can be described thus: Cytotoxicity against human HeLa cells assessed as maximum non-cytotoxic concentration after 3 days by XTT assay. The class given is cell-based. The essentials: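 HeLa cells seeded at 2 × 10³ per well with twofold compound dilutions from the maximum soluble concentration, quadruplicate wells, 37 °C in 5% CO2 for 3 days until controls were confluent. XTT added (final 0.15 mg/mL) for 4 h, absorbance read at 492 nm with 690 nm reference. Morphology also scored microscopically. […] MNTC is the highest dose with no toxicity or growth reduction.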
(Formazan colour is commonly taken as a measure of viable cells.)

Data set [2] has as its system Enterovirus A71. The experiment in a line: Antiviral activity against Human enterovirus 71 infected in human Hep2 cells after 2 days by plaque reduction assay. Type of data set: functional, organism-based. Conditions: for IC50: Enterovirus A, HEp-2, 48 h; for Activity: HEp-2. The essentials: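 Inoculum removed, then plaque overlay with fourfold drug dilutions starting from the MNTC. Two days at 37 °C, neutral red (0.2 mg/mL in PBS pH 7.4) staining, plaques counted, triplicate wells. IC50 taken from log dose vs % plaque reduction.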
(In general: Plaque reduction counts the foci of infection that form in a cell layer.)

The test system of data set [3] is rhinovirus A1B. In words: Antiviral activity against Human rhinovirus 1B infected in human HeLa cells assessed as reduction of viral yeild at 20 uM treated immediately after virus infection measured >1 hr after washout by plaque reduction assay. The class given is functional, organism-based. A digest of the protocol: (§1)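 One-step growth of HRV 1B in confluent HeLa cells, multiplicity of five, attachment 1 h at 4 °C, then three PBS washes (time 0). Compound at 20 µM present throughout, during adsorption only, or added or removed at 0.5, 1, 2 or 4 h p.i. Incubation at 33 °C to 10 h p.i., three freeze-thaw cycles, supernatant titred by plaque assay on HeLa cells.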

Data set [4] in a line: Cytotoxicity against human HeLa cells after 3 days by XTT assay. To be noted: read-out: TC50. Type of data set: cell-based. The essentials:
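HeLa cells seeded at 2 × 10³ per well with twofold compound dilutions from the maximum soluble concentration, quadruplicate wells, 37 °C in 5% CO2 for 3 days until controls were confluent. Morphology also scored microscopically. MNTC is the highest dose with no toxicity or growth reduction.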

Data set [5] has as its system rhinovirus A1B. In words: Antiviral activity against Human rhinovirus 1B infected in human HeLa cells assessed as reduction of viral yeild at 20 uM treated 2 to 4 hrs after virus infection measured after 10 hrs by plaque reduction assay. The class given is functional, organism-based. The essentials:
as §1

Data set [6] can be described thus: Therapeutic index, ratio of TC50 for human HeLa cells to IC50 for HRV 1B. Type of data set: cell-based. Conditions: read-out: TI. The essentials: (§2)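 Therapeutic index calculated as TC50 for HeLa cells (XTT, 3 days) divided by IC50 for plaque reduction of HRV 14 or HRV 1B in HeLa cells.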
For data set [7], the system named is rhinovirus A1B. In words: Antiviral activity against Human rhinovirus 1B infected in human HeLa cells assessed as virus stabilization at 20 uM at 56 degC after 1 hr by plaque reduction assay (reference value: 3.5 x 10^7 PFU/ml). The class given is functional. The essentials: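 HRV 1B held with or without 20 µM compound for 1 h at 33 °C, then heated 20 min at 56 °C (pH 7.2) and chilled on ice. Serial 10-fold dilution and plaque titration on HeLa monolayers.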

Data set [8] is described as follows: Therapeutic index, ratio of TC50 for human HeLa cells to IC50 for HRV 14. Type of data set: cell-based. To be noted: read-out: TI. The essentials: as §2
The test system of data set [9] is rhinovirus A1B. In words: Antiviral activity against Human rhinovirus 1B infected in human HeLa cells assessed as reduction of viral yeild at 20 uM after 1 hr by plaque reduction assay. The class given is functional. Set-up: scale not given: the % may be the effect or the level left.
Data set [10] relates to rhinovirus A1B. In words: Antiviral activity against Human rhinovirus 1B infected in human HeLa cells assessed as reduction of viral yeild at 20 uM treated 1 hr before infection measured after 10 hrs by plaque reduction assay. The class given is functional, organism-based. The essentials:
as §1

The subject of data set [11] is rhinovirus A1B. The experiment in a line: Antiviral activity against Human rhinovirus 1B infected in human HeLa cells assessed as reduction of viral yeild at 20 uM treated immediately after virus infection measured 30 mins after washout by plaque reduction assay. Set-up: scale not given: the % may be the effect or the level left. The class given is functional. A digest of the protocol:
as §1

A short description of data set [12]: Cytotoxicity against human Hep2 cells assessed as maximum non-cytotoxic concentration after 3 days by XTT assay. Type of data set: cell-based, HEp-2. A digest of the protocol: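 Hep-2 cells grown in high-glucose DMEM, seeded at 2 × 10³ per well with twofold dilutions from the maximum soluble concentration, quadruplicate wells, 3 days at 37 °C in 5% CO2. XTT (final 0.15 mg/mL) for 4 h, read at 492/690 nm, plus microscopic scoring. MNTC is the highest dose causing no toxic effect or growth reduction.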

Data set [13] concerns rhinovirus A1B. In words: Antiviral activity against Human rhinovirus 1B infected in human HeLa cells assessed as virus inactivation at 20 uM at 33 degC after 1 hr by plaque reduction assay (reference value: 2.86 x 10^7 PFU/ml).
Data set [14] deals with rhinovirus A1B. The experiment in a line: Antiviral activity against Human rhinovirus 1B infected in human HeLa cells assessed as reduction of viral yeild at 20 uM treated 1 hr after virus infection measured after 10 hrs by plaque reduction assay. The class given is functional. Also noted: scale not given: the % may be the effect or the level left. The essentials:
as §1

Data set [15] concerns rhinovirus A1B. In words: Antiviral activity against Human rhinovirus 1B infected in human HeLa cells assessed as reduction of viral yeild at 20 uM treated 30 mins after virus infection measured after 10 hrs by plaque reduction assay. Also noted: scale not given: the % may be the effect or the level left. Type of data set: functional. The essentials:
as §1

The test system of data set [16] is Enterovirus A71. The experiment in a line: Antiviral activity against Human enterovirus 71 infected in human Hep2 cells at maximum non-cytotoxic concentration […] by plaque reduction assay. Type of data set: functional, HEp-2.
In data set [17] the test system is rhinovirus A1B. In words: Antiviral activity against Human rhinovirus 1B infected in human HeLa cells assessed as inhibition of viral replication at 20 uM after 10 hrs by plaque reduction assay. Type of data set: functional. Also noted: scale not given: the % may be the effect or the level left. A digest of the protocol:
as §1

In data set [18] the test system is rhinovirus A1B. In words: Antiviral activity against Human rhinovirus 1B infected in human HeLa cells assessed as reduction of viral yeild at 20 uM treated immediately after virus infection measured after 10 hrs by plaque reduction assay. Type of data set: functional. Set-up: scale not given: the % may be the effect or the level left. The essentials: as §1
Data set [19] deals with rhinovirus B14. In words: Antiviral activity against Human rhinovirus 14 infected in human HeLa cells after 3 days by plaque reduction assay. To be noted: for IC50: Rhinovirus B, 72 h. Type of data set: functional, organism-based. The essentials:
(§3)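 HeLa monolayers infected with ATCC HRV 14 or 1B at about 100 plaques per well, 1 h adsorption at 33 °C. Inoculum removed, then plaque overlay with fourfold drug dilutions from the MNTC. Three days at 33 °C, neutral red (0.2 mg/mL, PBS pH 7.4) staining and plaque count, triplicate wells. IC50 from log dose vs % reduction relative to mock-treated control. Otherwise % inhibition at MNTC is reported.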

The subject of data set [20] is rhinovirus A1B. The experiment in a line: Antiviral activity against Human rhinovirus 1B infected in human HeLa cells after 3 days by plaque reduction assay. To be noted: for IC50: Rhinovirus A, 72 h. The class given is functional, organism-based. A digest of the protocol: as §3
Data set [21] deals with rhinovirus B14. The experiment in a line: Antiviral activity against Human rhinovirus 14 infected in human HeLa cells at maximum non-cytotoxic concentration after 3 days by plaque reduction assay. The class given is functional. The essentials:
as §3

The IC50 is the concentration needed to halve the response being measured. Consider `C1=C(/C=C/c2ccccc2)COc2ccccc21`, for which the MNTC at 72 h in data set [1] was 25 µM; in [12], 12.5 µM. Also, the 50% inhibitory concentration (IC50) is > 12.5 µM in the data set with Enterovirus A71 [2], 1.38 µM in the data set on rhinovirus B14 [19] and 0.2 µM in the data set on rhinovirus A1B [20]. The Activity result is “Dose-dependent effect” in the data set on Enterovirus A71 [2]; 91.7% in the data set with rhinovirus A1B [9]; 91.8% in the data set with rhinovirus A1B [11]; 7.7% in the data set with rhinovirus A1B [14]; 90% with rhinovirus A1B [15]; 92% in the data set with rhinovirus A1B [17]. Also, the values for the Activity in the data set on rhinovirus A1B [18], in the data set on rhinovirus B14 [19] and in the data set with rhinovirus A1B [20] were 91.4%, “Dose-dependent effect” and “Dose-dependent effect”, respectively. Moreover, the outcome in the data set on rhinovirus A1B [3] was Active. In addition, the CC50 at 72 h in [4] turned out to be 50 µM. In addition, the outcome with rhinovirus A1B [5] and in the data set on rhinovirus A1B [10] was inactive. Further, the selectivity ratio was 250 in [6] and 36.2 in [8]. In addition, the log10PFU/ml in the data set on rhinovirus A1B [7] is on record as 2.1. Moreover, the PFU/ml in the data set on rhinovirus A1B [13] is 26600000. For the same molecule, in the data set with Enterovirus A71 [16], the “inhibition (INH)” value came to 36.1%.

With `O=c1c(/C=C/C=C/c2ccc(Cl)cc2)coc2ccc(Cl)cc12`, the MNTC at 72 h in data set [1] and in data set [12] was 3.12 µM each time. The IC50 was > 3.12 µM in the data set on Enterovirus A71 [2], > 3.12 µM in the data set on rhinovirus B14 [19] and 0.71 µM with rhinovirus A1B [20]. Further, the Activity entry in the data set on Enterovirus A71 [2], in the data set on rhinovirus B14 [19] and with rhinovirus A1B [20] was “Dose-dependent effect” each time. Besides, in [4], the CC50 at 72 h came to 6.25 µM. The selectivity ratio in [6] stood at 8.8. In addition, the entries for the “inhibition (INH)” value with Enterovirus A71 [16] and in the data set with rhinovirus B14 [21] were 46.6% and 36.2%, respectively.

In the case of `O=c1c(/C=C/c2ccc(Cl)cc2)coc2ccc(Cl)cc12`, the MNTC at 72 h in [1] and in [12] was 25 µM in each case. Also, the results for the half-maximal inhibitory concentration (IC50) with Enterovirus A71 [2], in the data set with rhinovirus B14 [19] and with rhinovirus A1B [20] were > 25 µM, > 25 µM and 2.19 µM, respectively. For the same molecule, the Activity entry in the data set on Enterovirus A71 [2], with rhinovirus B14 [19] and with rhinovirus A1B [20] was “Dose-dependent effect” each time. The CC50 at 72 h in [4] stood at 50 µM. Further, in [6], the selectivity ratio was determined as 22.2. For the same molecule, the “inhibition (INH)” value stood at 35.7% with Enterovirus A71 [16] and 24.1% with rhinovirus B14 [21].
